Most compounds without a hit are left out; they make up all but 1.9% or so of the library.
UBC9 SUMO inh – inhibitors of human SUMOylation (UBC9); HTRF SUMOylation assay, SAE1/SAE2 + UBC9, in vitro; actives 0.36% (n = 290,000); inhibition, % at 35 µM; in the data active = inhibition above about 50%, passing the limit was not always enough
Target sequence (P63279 whole entry, looked up): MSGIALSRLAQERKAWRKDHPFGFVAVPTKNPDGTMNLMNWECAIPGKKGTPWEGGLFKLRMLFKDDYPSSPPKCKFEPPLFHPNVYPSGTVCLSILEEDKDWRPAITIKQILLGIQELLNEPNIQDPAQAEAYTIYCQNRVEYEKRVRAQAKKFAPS
VIM-2 inhibitor – inhibitors of Pseudomonas aeruginosa VIM-2 metallo-beta-lactamase; AID 1527; actives 0.89% (n = 290,000); purified VIM-2, nitrocefin hydrolysis, epi-absorbance fluorescence; inhibition, % at 5.6 µM;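 active = inhibition above the mean of all tested compounds plus 3 SD, cutoff set per screening run, cut at about 7.5% in these data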;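 note: red hydrolysis product quenches plate fluorescence so inhibitors raise well fluorescence; 0% = enzyme with DMSO and 100% = DMSO without enzyme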
IMP-1 inh-1 – blocks Pseudomonas aeruginosa IMP-1 metallo-beta-lactamase; purified IMP-1, nitrocefin hydrolysis, epi-absorbance fluorescence; inhibition, % at 5.6 µM; actives 0.45% (n = 290,000);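 active = inhibition above the mean plus 3 SD of all compounds in the same screening run, cut at about 4.5% in these data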;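 note: 0% = IMP-1 with DMSO and 100% = DMSO wells lacking enzyme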
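System: purified IMP-1 / Input: IMP-1 dispensed at 0.2 nM / Medium: 50 mM HEPES pH 7.1, 50 µM ZnSO4, 0.05% Brij 35 / Timing: 15 min enzyme–compound preincubation, then 25 min nitrocefin reaction, 25 °C / Technique: plate fluorescence quenching by hydrolysis product, ex 480/em 530 nm / Repeats: singlicate testing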
Fh CTSL1 inh – blocks F. hepatica cathepsin L1 in PFM18AAP counter-screen. recombinant F. hepatica cathepsin L1, Z-Leu-Arg-MCA fluorescence. AID 1906. inhibition, % at 5.96 µM. actives 0.49% (n = 300,000);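 active = inhibition above the mean of all tested compounds plus 3 SD, set per screening campaign, cut at about 17% in these data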;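 note: 0% = plate median of test compound wells and 100% = 1 µM Z-Phe-Ala-diazomethylketone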
p-CIP stab down – lowers stability of the mouse p/CIP coactivator protein; AID 1984; actives 0.01% (n = 290,000); Q05BA5; F442A p/CIP-EGFP cells, EGFP fluorescence, 16 h; decrease of EGFP signal, % at 10 µM;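 active = EGFP signal decrease of at least 30% at 10 µM or well 3 SD below plate mean, unless failing retest; inactive = the rest, including hits failing retest or dose response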
T cell modulator – modulates CD8 T cell binding to vesicles | response (vesicle binding), % at 7 µM | 2C CD8+ T cell-vesicle binding, flow cytometry; hits give low values | actives 0.068% (n = 330,000);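 active = response, share of CD8 T cells binding vesicles, and their 90th percentile fluorescence all below set limits, cut at about 80% in these data, passing the limit was not always enough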;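 note: values below 100% mean blocked vesicle binding to the CD8+ T cells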
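Material: 2C TCR transgenic mouse naive CD8+ T cells, MACS-purified. Also added: QL9-charged Drosophila Ld/ICAM-1/B7-1 vesicles. Timing: binding 1.5 h at 37 °C. Measured by: high-throughput flow cytometry with anti-B7-1 and anti-CD8 staining. Read-out: percent CD8+ FL2 mean versus row control. Controls: Unloaded micro-vesicles (low), QL9 vesicles with 0.7% DMSO (high).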
IMP-1 inh-2 – blocks IMP-1 metallo-beta-lactamase in VIM-2 selectivity screen. shares compounds with VIM-2 inhibitor. purified IMP-1, nitrocefin hydrolysis, epi-absorbance fluorescence. inhibition, % at 5.6 µM. 1,300 tested, under 10 active. AID 1856; call rule not given here;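 note: 0% = enzyme with vehicle and 100% = vehicle without enzyme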
VIM-2 FRET ctr – VIM-2 FRET inhibition, artifact counter-screen; shares compounds with VIM-2 inhibitor; purified VIM-2, CCF2 FRET substrate hydrolysis; inhibition, % at 5.6 µM; actives 23% (n = 1,300); AID 1857;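 active = inhibition above the mean of all tested compounds plus 3 SD, cut at about 19% in these data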;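 note: 0% = VIM-2 plus DMSO and 100% = no enzyme wells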
TEM-1 counter – TEM-1 inhibition, counter-screen for VIM-2 inhibitors; shares compounds with VIM-2 inhibitor; Purified TEM-1, nitrocefin hydrolysis, epi-absorbance fluorescence; actives 3% (n = 1,300); inhibition, % at 5.6 µM;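 active = inhibition above that campaign's mean inhibition plus 3 SD, cut at about 0.46% in these data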;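 note: 0% = TEM-1 with DMSO and 100% = TEM-1 with 100 µM potassium clavulanate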
Target sequence (P62593 whole entry, looked up): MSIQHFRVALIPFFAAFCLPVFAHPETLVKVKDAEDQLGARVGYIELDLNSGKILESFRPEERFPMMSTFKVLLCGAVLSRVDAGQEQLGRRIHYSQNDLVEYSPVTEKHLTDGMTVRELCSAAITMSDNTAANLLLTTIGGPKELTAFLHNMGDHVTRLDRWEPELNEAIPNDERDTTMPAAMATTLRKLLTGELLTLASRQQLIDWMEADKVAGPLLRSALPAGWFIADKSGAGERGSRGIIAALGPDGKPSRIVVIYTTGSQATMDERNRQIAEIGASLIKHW
VIM-2 confirm 2 – confirmation of P. aeruginosa VIM-2 metallo-beta-lactamase inhibitors; shares compounds with VIM-2 inhibitor; purified VIM-2, nitrocefin hydrolysis, epi-absorbance; inhibition, % at 5.6 µM; actives 96% (n = 1,300); AID 2187;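 active = inhibition of the VIM-2 beta-lactamase enzyme above about 11% from the earlier first-round screen, limit read from the data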;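 note: 0% = VIM-2 with DMSO and 100% = buffer wells without enzyme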
* marks the source's active call; other numbers are inactive results.

Screening N#Cc1c(Cl)nc(N/N=C/c2ccccc2)c(Cl)c1Cl returned UBC9 SUMO inh 25.1, VIM-2 inhibitor -4.1, IMP-1 inh-1 -4.0, Fh CTSL1 inh 0.0, p-CIP stab down -13.1 and T cell modulator 272.5.
For O=C(Nc1ccc(-n2cc(Br)cn2)cc1)c1ccncc1 the results were UBC9 SUMO inh 17.8, VIM-2 inhibitor -1.6, IMP-1 inh-1 1.0, Fh CTSL1 inh 1.2, p-CIP stab down -3.1 and T cell modulator 192.0.
For CCCCNC(=O)/C=C/c1ccc(S(=O)(=O)Nc2ccc(OC)cc2)cc1 the results were UBC9 SUMO inh -6.9, VIM-2 inhibitor -4.5, IMP-1 inh-1 -3.0, Fh CTSL1 inh -0.2, p-CIP stab down 2.2 and T cell modulator 388.3.
C#CCOCCOCCOCCNc1nc(N2CCN(C(=O)[C@H]([C@@H](C)CC)n3cc([C@@H](N)Cc4ccc(O)cc4)nn3)CC2)nc(N2CCN(C(=O)[C@H](CCCCN)n3cc([C@@H](N)CC(C)C)nn3)CC2)n1 was read as UBC9 SUMO inh 0.1, VIM-2 inhibitor -1.8, IMP-1 inh-1 -3.5, Fh CTSL1 inh 28.0*, p-CIP stab down -3.9 and T cell modulator 564.0.
CSc1nnc(-c2cc3c(-c4ccccc4)nn(C)c3s2)n1C was read as UBC9 SUMO inh 18.0, VIM-2 inhibitor 18.9*, IMP-1 inh-1 -1.8, Fh CTSL1 inh -2.9, p-CIP stab down -8.2, T cell modulator 281.3, IMP-1 inh-2 -2.8, VIM-2 FRET ctr 0.3, TEM-1 counter -5.3 and VIM-2 confirm 2 26.4*.
For COc1ccc2[nH]c(C(=O)O)c(CCN3C(=O)c4cccc([N+](=O)[O-])c4C3=O)c2c1 the results were UBC9 SUMO inh 15.1, VIM-2 inhibitor 14.3*, IMP-1 inh-1 -2.1, Fh CTSL1 inh 5.7, p-CIP stab down -7.1, T cell modulator 384.3, IMP-1 inh-2 -3.5, VIM-2 FRET ctr 79.5*, TEM-1 counter -6.3 and VIM-2 confirm 2 65.0*.
O=C(O)c1cccnc1SC1CC(=O)N(c2ccccc2)C1=O (stereo not given) was read as UBC9 SUMO inh 18.2, VIM-2 inhibitor -0.6, IMP-1 inh-1 5.2*, Fh CTSL1 inh 3.5, p-CIP stab down -9.4 and T cell modulator 298.6.
For COc1ccc(N2CCN(S(=O)(=O)c3cnc[nH]3)CC2)cc1 the results were UBC9 SUMO inh 8.8, VIM-2 inhibitor 0.6, IMP-1 inh-1 -0.4, Fh CTSL1 inh 16.9*, p-CIP stab down 12.2 and T cell modulator 110.9.
`CCN(CC)CCCNc1nc(SC)nc2sc3c(c12)CCN(C)C3` gave UBC9 SUMO inh 19.8, VIM-2 inhibitor 13.1*, IMP-1 inh-1 -1.4, Fh CTSL1 inh -14.7, p-CIP stab down 3.3, T cell modulator 364.5, IMP-1 inh-2 -3.0, VIM-2 FRET ctr -1.6, TEM-1 counter -5.3 and VIM-2 confirm 2 20.6*.
`N#CC(C#N)=NNc1ccc([N+](=O)[O-])cc1` gave UBC9 SUMO inh 9.8, VIM-2 inhibitor -5.8, IMP-1 inh-1 -6.8, Fh CTSL1 inh 24.3*, p-CIP stab down -22.7 and T cell modulator 225.7.
`Cc1cccc(C2c3[nH]c4ccccc4c3CCN2C(=O)c2cc(CC(C)C)[nH]c(=O)n2)n1` (stereo not given) gave UBC9 SUMO inh -4.2, VIM-2 inhibitor 24.1*, IMP-1 inh-1 -1.8, Fh CTSL1 inh 4.5, p-CIP stab down 2.3, T cell modulator 513.9, IMP-1 inh-2 -3.8, VIM-2 FRET ctr 57.6*, TEM-1 counter -4.6 and VIM-2 confirm 2 35.9*.
Cc1cc(NCCCn2ccnc2)n2nc(-c3ccc(F)cc3)cc2n1 was read as UBC9 SUMO inh -2.6, VIM-2 inhibitor 41.2*, IMP-1 inh-1 -1.0, Fh CTSL1 inh -3.4, p-CIP stab down 17.2, T cell modulator 828.8, IMP-1 inh-2 0.4, VIM-2 FRET ctr -12.2, TEM-1 counter 3.0* and VIM-2 confirm 2 67.1*.
Screening COC(=O)c1ccc(/C=N/NC(=O)CC(=O)NCc2cccnc2)cc1 returned UBC9 SUMO inh 20.8, VIM-2 inhibitor -0.5, IMP-1 inh-1 -0.8, Fh CTSL1 inh -3.6, p-CIP stab down -6.4 and T cell modulator 271.7.
`CC(C)Cc1nn2c(N)c(/C=C3\C=Nc4ccccc43)c(=O)nc2s1` gave UBC9 SUMO inh 22.0, VIM-2 inhibitor -1.1, IMP-1 inh-1 -0.7, Fh CTSL1 inh 7.9, p-CIP stab down -12.3 and T cell modulator 131.1.
For N#Cc1c(=O)c2nc(NCCCO)ncc2n2c(=O)c3ccccc3[nH]c12 the results were UBC9 SUMO inh 28.0, VIM-2 inhibitor -1.9, IMP-1 inh-1 -1.0, Fh CTSL1 inh 6.5, p-CIP stab down -18.6 and T cell modulator 118.4.
For O=C(NNC(=O)C1CCN(S(=O)(=O)c2ccc(Cl)cc2)CC1)c1ccccc1O the results were Fh CTSL1 inh 7.7 and T cell modulator 264.4.
`CN1CCN(C(=O)CSc2cc(=O)n(C)c3ccccc23)CC1` gave UBC9 SUMO inh 4.5, VIM-2 inhibitor 31.1*, IMP-1 inh-1 -2.9, Fh CTSL1 inh 0.7, p-CIP stab down -2.7, T cell modulator 542.0, IMP-1 inh-2 -2.2, VIM-2 FRET ctr 0.8, TEM-1 counter -5.2 and VIM-2 confirm 2 48.9*.
For Cc1ccc(/C=c2\sc3nc(-c4cccnc4)nn3c2=O)cc1 the results were UBC9 SUMO inh 1.7, VIM-2 inhibitor 56.3*, IMP-1 inh-1 -3.0, Fh CTSL1 inh -2.0, p-CIP stab down 7.0, T cell modulator 622.8, IMP-1 inh-2 -1.8, VIM-2 FRET ctr 64.7*, TEM-1 counter -4.6 and VIM-2 confirm 2 59.9*.
`CCOC(=O)c1nc2sc3c(c2c(=O)n1C(C)C(=O)OCC)CCCC3` (stereo not given) gave UBC9 SUMO inh 31.4, VIM-2 inhibitor -3.8, IMP-1 inh-1 -4.0, Fh CTSL1 inh -0.3, p-CIP stab down -7.2 and T cell modulator 395.8.
`Cc1cc(C)c(S(=O)(=O)N2CCCCC2CCNC(=O)C(=O)NCc2ccco2)c(C)c1` (stereo not given) gave Fh CTSL1 inh 1.6 and T cell modulator 195.7.
NC(=O)c1ccc(NC(=O)COC(=O)c2ccc(Br)o2)cc1 was read as T cell modulator 484.6.

Assay outcomes deposited in PubChem BioAssay by several laboratories.
